Values after ≈ are worked out from the molar mass of the structure shown.
Legend:
Format in all cases: functional
Bacteroides nordii [1] = assay: Antimicrobial activity against Bacteroides nordii assessed as resistant isolates by agar dilution method
How it was run: (§1)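 CLSI agar dilution on enriched brucella agar (5% lysed defibrinated sheep blood, 1 μg/ml vitamin K1), plates made on test day. Log-phase inocula adjusted to 0.5 McFarland; about 10^5 CFU/spot by Steers replicator. Incubated anaerobically at 37°C for 48 h. MIC was the lowest concentration giving a marked change in growth versus the drug-free control plate. Resistance rates used CLSI anaerobe breakpoints. Controls were B. fragilis ATCC 25285 and B. thetaiotaomicron ATCC 29741.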

Parabacteroides merdae [2] = assay: Antimicrobial activity against Bacteroides merdae assessed as resistant isolates by agar dilution method; how it was run: as §1
[3] = tested on: Bacteroides thetaiotaomicron; assay: Antimicrobial activity against Bacteroides thetaiotaomicron by agar dilution method
How it was run: (§2)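 CLSI agar dilution on enriched brucella agar (5% lysed defibrinated sheep blood, 1 μg/ml vitamin K1), with drug plates made on the test day. Log-phase cells were adjusted to 0.5 McFarland, and about 10^5 CFU/spot was delivered by Steers replicator. Plates were incubated anaerobically at 37°C for 48 h. MIC was the lowest concentration giving a marked growth change versus the control plate. Controls were B. fragilis ATCC 25285 and B. thetaiotaomicron ATCC 29741.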

Parabacteroides merdae [4] = assay: Antimicrobial activity against Bacteroides merdae by agar dilution method; how it was run: as §2
Bacteroides fragilis [5] = assay: Antimicrobial activity against Bacteroides fragilis assessed as resistant isolates by agar dilution method; how it was run: as §1
Cutibacterium acnes [6] = assay: Antimicrobial activity against Propionibacterium acnes by agar dilution method
How it was run: (§3)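 Log-phase isolates were adjusted to 0.5 McFarland, and about 10^5 CFU/spot was delivered by Steers replicator. Plates were incubated anaerobically at 37°C for 48 h. MIC was the lowest concentration giving a marked growth change versus the control plate. Eubacterium lentum ATCC 43055 was the QC strain, with repeats when out of range.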

Phocaeicola vulgatus [7] = assay: Antimicrobial activity against Bacteroides vulgatus assessed as resistant isolates by agar dilution method; how it was run: as §1
[8] = tested on: Parabacteroides distasonis; assay: Antimicrobial activity against Bacteroides distasonis assessed as resistant isolates by agar dilution method; how it was run: as §1
Parvimonas micra = assay: Antimicrobial activity against Micromonas micros by agar dilution method
How it was run: (§4)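 Gram-positive anaerobes were tested by CLSI agar dilution on brucella agar enriched with 5% lysed defibrinated sheep blood and 1 μg/ml vitamin K1. Inoculum was log-phase growth at 0.5 McFarland, about 10^5 CFU/spot by replicator. Incubation was anaerobic, 37°C, 48 h. MIC was the lowest concentration with a marked growth change versus the drug-free plate. Eubacterium lentum ATCC 43055 was the control, and tests were repeated if it fell outside the CLSI range.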

Bacteroides fragilis [9] = assay: Antimicrobial activity against Bacteroides fragilis by agar dilution method; how it was run: as §2
[10] = tested on: Peptoniphilus asaccharolyticus; assay: Antimicrobial activity against Peptoniphilus asaccharolyticus assessed as resistant isolates by agar dilution method; conditions: pooled result: one value given for 4 cell lines, strains, targets or settings
How it was run: (§5)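 Agar dilution following CLSI on brucella agar with 5% lysed defibrinated sheep blood and 1 μg/ml vitamin K1, plates made on test day. Log-phase cells at 0.5 McFarland, about 10^5 CFU/spot by Steers replicator, 48 h anaerobic at 37°C. MIC read as the lowest concentration causing a marked growth change versus control. Resistance counted by CLSI anaerobe breakpoints. Eubacterium lentum ATCC 43055 served as control.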

Bacteroides uniformis [11] = assay: Antimicrobial activity against Bacteroides uniformis by agar dilution method; how it was run: as §2
[Clostridium] innocuum [12] = Antimicrobial activity against Clostridium innocuum assessed as resistant isolates by agar dilution method; conditions: pooled result: one value given for 4 cell lines, strains, targets or settings
Finegoldia magna [13] = assay: Antimicrobial activity against Finegoldia magna assessed as resistant isolates by agar dilution method; how it was run: as §5
Peptostreptococcus sp. = assay: Antimicrobial activity against Peptostreptococcus sp. by agar dilution method; how it was run: as §3
Bacteroides ovatus [14] = assay: Antimicrobial activity against Bacteroides ovatus by agar dilution method; how it was run: as §2
Finegoldia magna [15] = assay: Antimicrobial activity against Finegoldia magna by agar dilution method; how it was run: as §4
Anaerococcus prevotii = assay: Antimicrobial activity against Anaerococcus prevotii by agar dilution method; how it was run: as §4
Propionibacterium [16] = assay: Antimicrobial activity against Propionibacterium sp. assessed as resistant isolates by agar dilution method; how it was run: as §5
Phocaeicola vulgatus [17] = assay: Antimicrobial activity against Bacteroides vulgatus by agar dilution method; how it was run: as §2
Bacteroides eggerthii [18] = assay: Antimicrobial activity against Bacteroides eggerthii assessed as resistant isolates by agar dilution method; how it was run: as §1
Clostridium subterminale = assay: Antimicrobial activity against Clostridium subterminale by agar dilution method
Bacteroides ovatus [19] = assay: Antimicrobial activity against Bacteroides ovatus assessed as resistant isolates by agar dilution method; how it was run: as §1
Bacteroides caccae [20] = assay: Antimicrobial activity against Bacteroides caccae by agar dilution method; how it was run: as §2
Clostridioides difficile = assay: Antimicrobial activity against Clostridium difficile by agar dilution method
Cutibacterium acnes [21] = assay: Antimicrobial activity against Propionibacterium acnes assessed as resistant isolates by agar dilution method; how it was run: as §5
[Clostridium] innocuum [22] = Antimicrobial activity against Clostridium innocuum by agar dilution method
Bacteroides caccae [23] = assay: Antimicrobial activity against Bacteroides caccae assessed as resistant isolates by agar dilution method; how it was run: as §1
Clostridium perfringens = assay: Antimicrobial activity against Clostridium perfringens by agar dilution method
[24] = tested on: Bacteroides thetaiotaomicron; assay: Antimicrobial activity against Bacteroides thetaiotaomicron assessed as resistant isolates by agar dilution method; how it was run: as §1
Propionibacterium [25] = assay: Antimicrobial activity against Propionibacterium sp. by agar dilution method; how it was run: as §3
Bacteroides uniformis [26] = assay: Antimicrobial activity against Bacteroides uniformis assessed as resistant isolates by agar dilution method; how it was run: as §1
Bacteroides nordii [27] = assay: Antimicrobial activity against Bacteroides nordii by agar dilution method; how it was run: as §2
[28] = tested on: Peptoniphilus asaccharolyticus; assay: Antimicrobial activity against Peptoniphilus asaccharolyticus by agar dilution method; how it was run: as §4
[29] = tested on: Clostridium paraputrificum; assay: Antimicrobial activity against Clostridium paraputrificum by agar dilution method
Clostridium tertium = assay: Antimicrobial activity against Clostridium tertium by agar dilution method
[30] = tested on: Parabacteroides distasonis; assay: Antimicrobial activity against Bacteroides distasonis by agar dilution method; how it was run: as §2
Bacteroides eggerthii [31] = assay: Antimicrobial activity against Bacteroides eggerthii by agar dilution method; how it was run: as §2

Compound CO[C@@]1(NC(=O)Cc2cccs2)C(=O)N2C(C(=O)O)=C(COC(N)=O)CS[C@@H]21 [CEFOXITIN] has an Activity (Bacteroides nordii [1]) of 0%, an Activity (Parabacteroides merdae [2]) of 0% and an MIC50 [3] of 32 µg/mL (≈ 74.9 µM). It also gave an MIC90 [3] of 64 µg/mL (≈ 150 µM), an MIC50 (Parabacteroides merdae [4]) of 16 µg/mL (≈ 37.4 µM) and an MIC90 (Parabacteroides merdae [4]) of 32 µg/mL (≈ 74.9 µM). The Activity (Bacteroides fragilis [5]) was 3%, the MIC (Cutibacterium acnes [6]) was 1 µg/mL (≈ 2.34 µM) and the MIC50 (Cutibacterium acnes [6]) was 1 µg/mL (≈ 2.34 µM). For the same compound, the MIC90 (Cutibacterium acnes [6]) was 1 µg/mL (≈ 2.34 µM), the Activity (Phocaeicola vulgatus [7]) was 3.2% and the Activity [8] was 6.7%. The MIC (Parvimonas micra) was 1 µg/mL (≈ 2.34 µM), the MIC50 (Parvimonas micra) was 1 µg/mL (≈ 2.34 µM) and the MIC90 (Parvimonas micra) was 4 µg/mL (≈ 9.36 µM). The MIC50 (Bacteroides fragilis [9]) was 16 µg/mL (≈ 37.4 µM), the MIC90 (Bacteroides fragilis [9]) was 32 µg/mL (≈ 74.9 µM) and the Activity [10] was 0%. It also gave an MIC50 (Bacteroides uniformis [11]) of 16 µg/mL (≈ 37.4 µM), an MIC90 (Bacteroides uniformis [11]) of 64 µg/mL (≈ 150 µM) and an Activity ([Clostridium] innocuum [12]) of 55.6%. The Activity (Finegoldia magna [13]) was 0%, the MIC (Peptostreptococcus sp.) was 1 µg/mL (≈ 2.34 µM) and the MIC50 (Peptostreptococcus sp.) was 1 µg/mL (≈ 2.34 µM). The MIC90 (Peptostreptococcus sp.) was 4 µg/mL (≈ 9.36 µM), the MIC50 (Bacteroides ovatus [14]) was 16 µg/mL (≈ 37.4 µM) and the MIC90 (Bacteroides ovatus [14]) was 64 µg/mL (≈ 150 µM). For the same compound, the MIC (Finegoldia magna [15]) was 1 µg/mL (≈ 2.34 µM), the MIC50 (Finegoldia magna [15]) was 1 µg/mL (≈ 2.34 µM) and the MIC90 (Finegoldia magna [15]) was 1 µg/mL (≈ 2.34 µM). The MIC (Anaerococcus prevotii) was 1 µg/mL (≈ 2.34 µM), the MIC50 (Anaerococcus prevotii) was 1 µg/mL (≈ 2.34 µM) and the MIC90 (Anaerococcus prevotii) was 4 µg/mL (≈ 9.36 µM). The Activity (Propionibacterium [16]) was 0%, the MIC50 (Phocaeicola vulgatus [17]) was 8 µg/mL (≈ 18.7 µM) and the MIC90 (Phocaeicola vulgatus [17]) was 32 µg/mL (≈ 74.9 µM). For the same compound, the Activity (Bacteroides eggerthii [18]) was 0%, the MIC50 (Clostridium subterminale) was 64 µg/mL (≈ 150 µM) and the MIC90 (Clostridium subterminale) was > 128 µg/mL. It also gave an Activity (Bacteroides ovatus [19]) of 14.3%, an MIC50 (Bacteroides caccae [20]) of 16 µg/mL (≈ 37.4 µM) and an MIC90 (Bacteroides caccae [20]) of 32 µg/mL (≈ 74.9 µM). The MIC (Clostridioides difficile) was > 8 µg/mL, the Activity (Cutibacterium acnes [21]) was 0% and the MIC50 ([Clostridium] innocuum [22]) was 64 µg/mL (≈ 150 µM). For the same compound, the MIC90 ([Clostridium] innocuum [22]) was 128 µg/mL (≈ 299 µM), the Activity (Bacteroides caccae [23]) was 6.3% and the MIC (Clostridium perfringens) was 1 µg/mL (≈ 2.34 µM). It also gave an MIC50 (Clostridium perfringens) of 1 µg/mL (≈ 2.34 µM), an MIC90 (Clostridium perfringens) of 4 µg/mL (≈ 9.36 µM) and an Activity [24] of 10.3%. It also gave an MIC (Propionibacterium [25]) of 1 µg/mL (≈ 2.34 µM), an MIC50 (Propionibacterium [25]) of 1 µg/mL (≈ 2.34 µM) and an MIC90 (Propionibacterium [25]) of 1 µg/mL (≈ 2.34 µM). It also gave an Activity (Bacteroides uniformis [26]) of 9.5%, an MIC50 (Bacteroides nordii [27]) of 16 µg/mL (≈ 37.4 µM) and an MIC90 (Bacteroides nordii [27]) of 32 µg/mL (≈ 74.9 µM). For the same compound, the MIC [28] was 1 µg/mL (≈ 2.34 µM), the MIC50 [28] was 1 µg/mL (≈ 2.34 µM) and the MIC90 [28] was 4 µg/mL (≈ 9.36 µM). The MIC50 [29] was 64 µg/mL (≈ 150 µM), the MIC90 [29] was > 128 µg/mL and the MIC50 (Clostridium tertium) was 64 µg/mL (≈ 150 µM). For the same compound, the MIC90 (Clostridium tertium) was > 128 µg/mL, the MIC50 [30] was 16 µg/mL (≈ 37.4 µM) and the MIC90 [30] was 32 µg/mL (≈ 74.9 µM). The MIC50 (Bacteroides eggerthii [31]) was 16 µg/mL (≈ 37.4 µM) and the MIC90 (Bacteroides eggerthii [31]) was 32 µg/mL (≈ 74.9 µM).
